Measured values as given in ChEMBL document CHEMBL4689842, “EUbOPEN Chemogenomics Library wave 1” (2021).

System: U2OS
Assay: Multiplex assay against U2OS
Type: toxicity, cell-based
Settings: human
How it was run: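 Live cells were stained at seeding with Hoechst33342, BioTracker Green Microtubule Cytoskeleton Dye, MitoTracker Red and Annexin V Alexa Fluor 680, then imaged on a CQ1 microscope at 37°C and 5% CO2 after compound addition. CellPathfinder machine-learning gating split cells into Hoechst high-intensity objects or normal cells. Normal cells were split into healthy, pyknosed or fragmented nuclei, and pyknosed cells into mitotic or apoptotic. Tubulin, mitochondrial-mass and membrane-permeability phenotypes are per cents of healthy-nucleus cells.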

[1] = 12 h, 1 µM, compound concentration 1 uM, replicate 1
[2] = 12 h, 1 µM, compound concentration 1 uM, replicate 2
[3] = 12 h, 10 µM, compound concentration 10 uM, replicate 1
[4] = 12 h, 10 µM, compound concentration 10 uM, replicate 2
[5] = 24 h, 1 µM, compound concentration 1 uM, replicate 1
[6] = 24 h, 1 µM, compound concentration 1 uM, replicate 2
[7] = 24 h, 10 µM, compound concentration 10 uM, replicate 1
[8] = 24 h, 10 µM, compound concentration 10 uM, replicate 2
[9] = 48 h, 1 µM, compound concentration 1 uM, replicate 1
[10] = 48 h, 1 µM, compound concentration 1 uM, replicate 2
[11] = 48 h, 10 µM, compound concentration 10 uM, replicate 1
[12] = 48 h, 10 µM, compound concentration 10 uM, replicate 2

COc1ccccc1CN[C@H]1C2CCN(CC2)[C@H]1C(c1ccccc1)c1ccccc1 [CP-96345]
Population Apoptotic (%) [1]: 22%
Population Fragmented Nuclei (%) [1]: 14%
Population Healthy Nuclei (%) [1]: 71%
Population Hoechst High Intensity Objects (%) [1]: 11%
Population Membrane Permeable-Phenotype (%) [1]: 8%
Population Mitochondria Different-Phenotype (%) [1]: 20%
Population Mitotic Cells (%) [1]: 77%
Population Normal (%) [1]: 88%
Population Pyknosed Nuclei (%) [1]: 14%
Population Tubulin-Different-Phenotype (%) [1]: 16%
Total Cell Count [1]: 136
Population Apoptotic (%) [2]: 66%
Population Fragmented Nuclei (%) [2]: 4%
Population Healthy Nuclei (%) [2]: 92%
Population Hoechst High Intensity Objects (%) [2]: 0%
Population Membrane Permeable-Phenotype (%) [2]: 4%
Population Mitochondria Different-Phenotype (%) [2]: 7%
Population Mitotic Cells (%) [2]: 33%
Population Normal (%) [2]: 100%
Population Pyknosed Nuclei (%) [2]: 3%
Population Tubulin-Different-Phenotype (%) [2]: 8%
Total Cell Count [2]: 90
Population Apoptotic (%) [3]: 51%
Population Fragmented Nuclei (%) [3]: 10%
Population Healthy Nuclei (%) [3]: 65%
Population Hoechst High Intensity Objects (%) [3]: 6%
Population Membrane Permeable-Phenotype (%) [3]: 7%
Population Mitochondria Different-Phenotype (%) [3]: 87%
Population Mitotic Cells (%) [3]: 48%
Population Normal (%) [3]: 93%
Population Pyknosed Nuclei (%) [3]: 24%
Population Tubulin-Different-Phenotype (%) [3]: 84%
Total Cell Count [3]: 127
Population Apoptotic (%) [4]: 50%
Population Fragmented Nuclei (%) [4]: 2%
Population Healthy Nuclei (%) [4]: 86%
Population Hoechst High Intensity Objects (%) [4]: 3%
Population Membrane Permeable-Phenotype (%) [4]: 1%
Population Mitochondria Different-Phenotype (%) [4]: 45%
Population Mitotic Cells (%) [4]: 50%
Population Normal (%) [4]: 96%
Population Pyknosed Nuclei (%) [4]: 10%
Population Tubulin-Different-Phenotype (%) [4]: 26%
Total Cell Count [4]: 77
Population Apoptotic (%) [5]: 45%
Population Fragmented Nuclei (%) [5]: 12%
Population Healthy Nuclei (%) [5]: 79%
Population Hoechst High Intensity Objects (%) [5]: 7%
Population Membrane Permeable-Phenotype (%) [5]: 6%
Population Mitochondria Different-Phenotype (%) [5]: 13%
Population Mitotic Cells (%) [5]: 54%
Population Normal (%) [5]: 92%
Population Pyknosed Nuclei (%) [5]: 7%
Population Tubulin-Different-Phenotype (%) [5]: 7%
Total Cell Count [5]: 154
Population Apoptotic (%) [6]: 54%
Population Fragmented Nuclei (%) [6]: 4%
Population Healthy Nuclei (%) [6]: 85%
Population Hoechst High Intensity Objects (%) [6]: 2%
Population Membrane Permeable-Phenotype (%) [6]: 1%
Population Mitochondria Different-Phenotype (%) [6]: 4%
Population Mitotic Cells (%) [6]: 45%
Population Normal (%) [6]: 97%
Population Pyknosed Nuclei (%) [6]: 9%
Population Tubulin-Different-Phenotype (%) [6]: 17%
Total Cell Count [6]: 114
Population Apoptotic (%) [7]: 75%
Population Fragmented Nuclei (%) [7]: 18%
Population Healthy Nuclei (%) [7]: 59%
Population Hoechst High Intensity Objects (%) [7]: 8%
Population Membrane Permeable-Phenotype (%) [7]: 6%
Population Mitochondria Different-Phenotype (%) [7]: 90%
Population Mitotic Cells (%) [7]: 25%
Population Normal (%) [7]: 91%
Population Pyknosed Nuclei (%) [7]: 22%
Population Tubulin-Different-Phenotype (%) [7]: 69%
Total Cell Count [7]: 157
Population Apoptotic (%) [8]: 40%
Population Fragmented Nuclei (%) [8]: 2%
Population Healthy Nuclei (%) [8]: 81%
Population Hoechst High Intensity Objects (%) [8]: 1%
Population Membrane Permeable-Phenotype (%) [8]: 2%
Population Mitochondria Different-Phenotype (%) [8]: 31%
Population Mitotic Cells (%) [8]: 60%
Population Normal (%) [8]: 98%
Population Pyknosed Nuclei (%) [8]: 16%
Population Tubulin-Different-Phenotype (%) [8]: 14%
Total Cell Count [8]: 92
Population Apoptotic (%) [9]: 80%
Population Fragmented Nuclei (%) [9]: 7%
Population Healthy Nuclei (%) [9]: 85%
Population Hoechst High Intensity Objects (%) [9]: 3%
Population Membrane Permeable-Phenotype (%) [9]: 2%
Population Mitochondria Different-Phenotype (%) [9]: 9%
Population Mitotic Cells (%) [9]: 20%
Population Normal (%) [9]: 96%
Population Pyknosed Nuclei (%) [9]: 6%
Population Tubulin-Different-Phenotype (%) [9]: 5%
Total Cell Count [9]: 227
Population Apoptotic (%) [10]: 62%
Population Fragmented Nuclei (%) [10]: 5%
Population Healthy Nuclei (%) [10]: 89%
Population Hoechst High Intensity Objects (%) [10]: 0%
Population Membrane Permeable-Phenotype (%) [10]: 4%
Population Mitochondria Different-Phenotype (%) [10]: 12%
Population Mitotic Cells (%) [10]: 37%
Population Normal (%) [10]: 99%
Population Pyknosed Nuclei (%) [10]: 4%
Population Tubulin-Different-Phenotype (%) [10]: 21%
Total Cell Count [10]: 164
Population Apoptotic (%) [11]: 74%
Population Fragmented Nuclei (%) [11]: 17%
Population Healthy Nuclei (%) [11]: 58%
Population Hoechst High Intensity Objects (%) [11]: 4%
Population Membrane Permeable-Phenotype (%) [11]: 11%
Population Mitochondria Different-Phenotype (%) [11]: 78%
Population Mitotic Cells (%) [11]: 25%
Population Normal (%) [11]: 95%
Population Pyknosed Nuclei (%) [11]: 23%
Population Tubulin-Different-Phenotype (%) [11]: 55%
Total Cell Count [11]: 194
Population Apoptotic (%) [12]: 33%
Population Fragmented Nuclei (%) [12]: 9%
Population Healthy Nuclei (%) [12]: 80%
Population Hoechst High Intensity Objects (%) [12]: 1%
Population Membrane Permeable-Phenotype (%) [12]: 6%
Population Mitochondria Different-Phenotype (%) [12]: 14%
Population Mitotic Cells (%) [12]: 66%
Population Normal (%) [12]: 98%
Population Pyknosed Nuclei (%) [12]: 10%
Population Tubulin-Different-Phenotype (%) [12]: 13%
Total Cell Count [12]: 146

COc1cc2ncn(-c3cc(OCc4ccccc4C(F)(F)F)c(C(N)=O)s3)c2cc1OC [GW843682X]
Population Apoptotic (%) [1]: 54%
Population Fragmented Nuclei (%) [1]: 15%
Population Healthy Nuclei (%) [1]: 78%
Population Hoechst High Intensity Objects (%) [1]: 7%
Population Membrane Permeable-Phenotype (%) [1]: 12%
Population Mitochondria Different-Phenotype (%) [1]: 17%
Population Mitotic Cells (%) [1]: 45%
Population Normal (%) [1]: 92%
Population Pyknosed Nuclei (%) [1]: 6%
Population Tubulin-Different-Phenotype (%) [1]: 28%
Total Cell Count [1]: 170
Population Apoptotic (%) [2]: 50%
Population Fragmented Nuclei (%) [2]: 9%
Population Healthy Nuclei (%) [2]: 80%
Population Hoechst High Intensity Objects (%) [2]: 10%
Population Mitochondria Different-Phenotype (%) [2]: 10%
Population Mitotic Cells (%) [2]: 50%
Population Normal (%) [2]: 89%
Population Pyknosed Nuclei (%) [2]: 9%
Population Tubulin-Different-Phenotype (%) [2]: 20%
Total Cell Count [2]: 83
Population Apoptotic (%) [3]: 54%
Population Fragmented Nuclei (%) [3]: 12%
Population Healthy Nuclei (%) [3]: 71%
Population Hoechst High Intensity Objects (%) [3]: 13%
Population Membrane Permeable-Phenotype (%) [3]: 28%
Population Mitochondria Different-Phenotype (%) [3]: 83%
Population Mitotic Cells (%) [3]: 45%
Population Normal (%) [3]: 86%
Population Pyknosed Nuclei (%) [3]: 15%
Population Tubulin-Different-Phenotype (%) [3]: 97%
Total Cell Count [3]: 185
Population Apoptotic (%) [4]: 50%
Population Fragmented Nuclei (%) [4]: 13%
Population Healthy Nuclei (%) [4]: 75%
Population Hoechst High Intensity Objects (%) [4]: 6%
Population Membrane Permeable-Phenotype (%) [4]: 25%
Population Mitochondria Different-Phenotype (%) [4]: 88%
Population Mitotic Cells (%) [4]: 50%
Population Normal (%) [4]: 93%
Population Pyknosed Nuclei (%) [4]: 11%
Population Tubulin-Different-Phenotype (%) [4]: 98%
Total Cell Count [4]: 68
Population Apoptotic (%) [5]: 62%
Population Fragmented Nuclei (%) [5]: 14%
Population Healthy Nuclei (%) [5]: 76%
Population Hoechst High Intensity Objects (%) [5]: 3%
Population Mitochondria Different-Phenotype (%) [5]: 22%
Population Mitotic Cells (%) [5]: 37%
Population Normal (%) [5]: 96%
Population Pyknosed Nuclei (%) [5]: 8%
Population Tubulin-Different-Phenotype (%) [5]: 20%
Total Cell Count [5]: 166
Population Apoptotic (%) [6]: 55%
Population Fragmented Nuclei (%) [6]: 11%
Population Healthy Nuclei (%) [6]: 74%
Population Hoechst High Intensity Objects (%) [6]: 5%
Population Membrane Permeable-Phenotype (%) [6]: 10%
Population Mitochondria Different-Phenotype (%) [6]: 19%
Population Mitotic Cells (%) [6]: 44%
Population Normal (%) [6]: 94%
Population Pyknosed Nuclei (%) [6]: 14%
Population Tubulin-Different-Phenotype (%) [6]: 17%
Total Cell Count [6]: 85
Population Apoptotic (%) [7]: 51%
Population Fragmented Nuclei (%) [7]: 14%
Population Healthy Nuclei (%) [7]: 66%
Population Hoechst High Intensity Objects (%) [7]: 9%
Population Membrane Permeable-Phenotype (%) [7]: 42%
Population Mitochondria Different-Phenotype (%) [7]: 90%
Population Mitotic Cells (%) [7]: 48%
Population Normal (%) [7]: 90%
Population Pyknosed Nuclei (%) [7]: 18%
Population Tubulin-Different-Phenotype (%) [7]: 98%
Total Cell Count [7]: 190
Population Apoptotic (%) [8]: 50%
Population Fragmented Nuclei (%) [8]: 13%
Population Healthy Nuclei (%) [8]: 69%
Population Membrane Permeable-Phenotype (%) [8]: 41%
Population Mitochondria Different-Phenotype (%) [8]: 91%
Population Mitotic Cells (%) [8]: 50%
Population Pyknosed Nuclei (%) [8]: 17%
Population Tubulin-Different-Phenotype (%) [8]: 97%
Total Cell Count [8]: 67
Population Apoptotic (%) [9]: 71%
Population Fragmented Nuclei (%) [9]: 16%
Population Healthy Nuclei (%) [9]: 66%
Population Hoechst High Intensity Objects (%) [9]: 8%
Population Membrane Permeable-Phenotype (%) [9]: 16%
Population Mitochondria Different-Phenotype (%) [9]: 33%
Population Mitotic Cells (%) [9]: 28%
Population Normal (%) [9]: 91%
Population Pyknosed Nuclei (%) [9]: 16%
Population Tubulin-Different-Phenotype (%) [9]: 18%
Total Cell Count [9]: 160
Population Apoptotic (%) [10]: 62%
Population Fragmented Nuclei (%) [10]: 9%
Population Healthy Nuclei (%) [10]: 79%
Population Hoechst High Intensity Objects (%) [10]: 6%
Population Membrane Permeable-Phenotype (%) [10]: 27%
Population Mitochondria Different-Phenotype (%) [10]: 37%
Population Mitotic Cells (%) [10]: 37%
Population Normal (%) [10]: 93%
Population Pyknosed Nuclei (%) [10]: 10%
Population Tubulin-Different-Phenotype (%) [10]: 34%
Total Cell Count [10]: 91
Population Apoptotic (%) [11]: 78%
Population Fragmented Nuclei (%) [11]: 17%
Population Healthy Nuclei (%) [11]: 53%
Population Hoechst High Intensity Objects (%) [11]: 9%
Population Membrane Permeable-Phenotype (%) [11]: 71%
Population Mitochondria Different-Phenotype (%) [11]: 93%
Population Mitotic Cells (%) [11]: 21%
Population Normal (%) [11]: 90%
Population Pyknosed Nuclei (%) [11]: 29%
Population Tubulin-Different-Phenotype (%) [11]: 97%
Total Cell Count [11]: 187
Population Apoptotic (%) [12]: 71%
Population Fragmented Nuclei (%) [12]: 18%
Population Healthy Nuclei (%) [12]: 62%
Population Hoechst High Intensity Objects (%) [12]: 6%
Population Membrane Permeable-Phenotype (%) [12]: 68%
Population Mitochondria Different-Phenotype (%) [12]: 88%
Population Mitotic Cells (%) [12]: 28%
Population Normal (%) [12]: 93%
Population Pyknosed Nuclei (%) [12]: 19%
Total Cell Count [12]: 78
